Experiments:
[1] = system: Plasmodium falciparum; assay: In vitro inhibitory concentration against chloroquine-resistant, pyrimethamine-resistant Plasmodium falciparum K1; format: functional, organism-based; details: Plasmodium falciparum
[2] = system: Trypanosoma brucei rhodesiense; assay: Inhibitory concentration against Trypanosoma brucei rhodesiense STIB 900 upon incubation at 37 degrees C in 5% CO2 for 72 hours; format: functional, organism-based; details: Trypanosoma brucei, 72 h
[3] = system: Leishmania donovani; assay: Inhibitory concentration against amastigotes of Leishmania donovani strain MHOM/ET/67/L82 upon incubation at 37 degrees C for 72 hours using alamar blue
[4] = target: T1, Beta-ketoacyl-ACP-synthase III (Plasmodium falciparum) (UniProt O77078); assay: Percent inhibition of recombinant Plasmodium falciparum beta-Ketoacyl-acyl carrier protein synthase III activity (MBP-pfKASIII) expressed in E. coli cells using [1-14C]acetyl-CoA as radioligand upon incubation at 37 degrees C for 15 minutes with compound dissolved in 2% DMSO at 10 uM; NA = no activity
T1 sequence (whole entry): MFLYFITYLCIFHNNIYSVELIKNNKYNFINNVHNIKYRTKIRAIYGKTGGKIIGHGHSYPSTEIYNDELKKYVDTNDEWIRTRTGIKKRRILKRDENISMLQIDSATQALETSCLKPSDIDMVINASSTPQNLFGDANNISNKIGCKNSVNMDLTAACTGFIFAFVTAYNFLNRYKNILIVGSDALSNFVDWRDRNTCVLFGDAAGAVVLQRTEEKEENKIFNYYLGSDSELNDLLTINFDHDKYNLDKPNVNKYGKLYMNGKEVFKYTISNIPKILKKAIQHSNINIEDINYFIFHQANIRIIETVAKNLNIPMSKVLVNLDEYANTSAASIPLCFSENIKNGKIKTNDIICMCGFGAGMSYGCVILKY
How it was run: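 MBP-fused pfKASIII from E. coli BL21(DE3) codon+RIL, amylose-purified, 500 ng per reaction. Buffer: 100 mM NaH2PO4 pH 6.6, with 25 µM E. coli ACP prereduced with 1 mM β-mercaptoethanol (37 °C, 30 min), 1 µg E. coli FabD, 65 µM malonyl-CoA and 45 µM [1-14C]acetyl-CoA. 2% DMSO final; 37 °C, 15 min. Read-out: filter disks, TCA-washed, scintillation-counted.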

[5] = system: Trypanosoma cruzi; assay: Inhibitory concentration against Trypanosoma cruzi [Tulahuen strain C2C4] in rat skeletal myoblasts upon incubation at 37 degrees C for 4 days in 5% CO2; format: functional, organism-based; details: Trypanosoma cruzi, 96 h
[6] = target: T1, Beta-ketoacyl-ACP-synthase III (Plasmodium falciparum); assay: Percent inhibition of Plasmodium falciparum beta-Ketoacyl-acyl carrier protein synthase III activity (MBP-pfKASIII) expressed in E. coli cells using [1-14C]acetyl-CoA as radioligand upon incubation at 37 degrees C for 15 minutes with compound dissolved in 2% DMSO at 100 uM

| SMILES | IC50 [1] [µM] | IC50 [2] [µM] | IC50 [3] [µM] | inhibition [4] | IC50 [5] [µM] | inhibition [6] [%] |
| --- | --- | --- | --- | --- | --- | --- |
| CCCCCCCCCCC1(C)NC(=O)C(C(C)=O)=C1O (stereo not given) | 63 | 7 | 3 | No activity | 153 |  |
| CCC1=C(O)OC(C)C1=O (stereo not given) | > 351 | > 633 |  |  | > 633 |  |
| C=CCOC1=C(C)C(=O)SC1(C)CCCCCCCCCC (stereo not given) | 6 | 167 |  |  | 30 | 5 |
| CCCCCCC1(C)OC(O)=C(C)C1=O (stereo not given) | 222 | 247 |  | No activity | > 424 |  |
| CCCCCCCCCCCCCCCCC1(C)SC(O)=C(CCC)C1=O (stereo not given) | 6 | 29 | 0.5 |  | 13 | 20 |
| CCCCCCOCCOCCC1(C)SC(O)=C(CC)C1=O (stereo not given) | > 60 | 119 |  | No activity | 195 |  |
| C=CCC1(C)C(=O)SC(C)C1=O (stereo not given) | 62 | 79 |  | No activity | > 488 |  |
| CC1SC(O)=C(Cc2ccccc2)C1=O (stereo not given) | 195 | 408 |  | No activity | > 408 |  |
| C=CCC1(CCC)C(=O)SC(C)(CCCCCCCCCC)C1=O (stereo not given) | 19 | 9 | 82 | No activity | 47 |  |
| CC1=C(O)SC(C)C1=O (stereo not given) [THIOLACTONE] | > 347 | > 624 |  | No activity | > 624 |  |
| CCC1SC(O)=C(C)C1=O (stereo not given) | > 316 | > 568 |  | No activity | > 568 |  |
| CCCCCCCCC1(C)SC(O)=C(C)C1=O (stereo not given) | 153 | 194 |  |  | > 350 | 10 |
| CCCCCCCCCCC1(CC)SC(O)=C(C)C1=O (stereo not given) | 65 | 153 |  |  | 72 | 15 |
| CCCC1=C(O)C(C)(CCCCCCO[Si](C)(C)C(C)(C)C)SC1=O (stereo not given) | 37 | 2 | 1 | No activity | 150 |  |
| CCCCCCCCCCCCCCCCC1(CC)SC(O)=C(C)C1=O (stereo not given) | 35 | 130 |  |  | 49 | 40 |
| CC(C)=CCC/C(C)=C/CC1(C)SC(O)=C(C)C1=O (stereo not given) | 40 | 190 |  |  | 68 | 45 |
| CCCC1=C(OC)C(C)SC1=O (stereo not given) | 45 | 9 | 100 | No activity | 359 |  |
| CCCC1=C(O)SC(C)C1=O (stereo not given) | > 290 | 288 |  | No activity | > 522 |  |
| CCCCCCCCCCC1(C)SC(=O)C(CCC)=C1OCCCCCCO (stereo not given) | 31 | 64 | 36 |  | 64 | 5 |
| CCCCCCC1(C)SC(O)=C(C)C1=O (stereo not given) | 139 | 112 |  |  | 127 | 10 |
| C=CCOC1=C(CCC)C(=O)SC1(C)CCCCCCCCCC (stereo not given) | 1 | 14 | 66 | No activity | 80 |  |
